Tests used:
[1] = Half life in rat hepatocytes; assay type: ADME, cell-based, Hepatocyte
[2] = MRT in Sprague-Dawley rat at 1 mg/kg, iv by LC-MS/MS analysis; assay type: ADME, organism-based; settings: in vivo
In short: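 Male Sprague-Dawley rats (200-240 g) received 1 mg/kg by tail-vein injection in 2% DMSO, 20% PEG400 and 78% buffered saline, or 10 mg/kg by oral gavage in 0.5% methylcellulose. Orbital sinus blood was drawn into heparinized tubes at 2, 5, 15 and 30 min and at 1, 2, 4, 8, 12 and 24 h, then centrifuged. Plasma was measured by LC/MS/MS in SRM mode, with non-compartmental analysis.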

[3] = target: Tyrosine-protein kinase ABL1 (Homo sapiens) (UniProt P00519); experiment: Inhibition of ABL1 (unknown origin) at 1 uM relative to control
[4] = target: Casein kinase I isoform epsilon (Homo sapiens) (UniProt P49674); experiment: Inhibition of CSNK1E (unknown origin) at 1 uM relative to control
[5] = target: Tyrosine-protein kinase JAK3 (Homo sapiens) (UniProt P52333); experiment: Inhibition of JAK3 (unknown origin) at 1 uM relative to control
[6] = target: Serine/threonine-protein kinase Nek2 (Homo sapiens) (UniProt P51955); experiment: Inhibition of NEK2 (unknown origin) at 1 uM relative to control
[7] = target: Platelet-derived growth factor receptor alpha (Homo sapiens) (UniProt P16234); experiment: Inhibition of PDGFRA (unknown origin) at 1 uM relative to control
[8] = target: Inhibitor of nuclear factor kappa-B kinase subunit alpha (Homo sapiens) (UniProt O15111); experiment: Inhibition of CHUK (unknown origin) at 1 uM relative to control
Sequence of Inhibitor of nuclear factor kappa-B kinase subunit alpha (Homo sapiens) (O15111 whole entry): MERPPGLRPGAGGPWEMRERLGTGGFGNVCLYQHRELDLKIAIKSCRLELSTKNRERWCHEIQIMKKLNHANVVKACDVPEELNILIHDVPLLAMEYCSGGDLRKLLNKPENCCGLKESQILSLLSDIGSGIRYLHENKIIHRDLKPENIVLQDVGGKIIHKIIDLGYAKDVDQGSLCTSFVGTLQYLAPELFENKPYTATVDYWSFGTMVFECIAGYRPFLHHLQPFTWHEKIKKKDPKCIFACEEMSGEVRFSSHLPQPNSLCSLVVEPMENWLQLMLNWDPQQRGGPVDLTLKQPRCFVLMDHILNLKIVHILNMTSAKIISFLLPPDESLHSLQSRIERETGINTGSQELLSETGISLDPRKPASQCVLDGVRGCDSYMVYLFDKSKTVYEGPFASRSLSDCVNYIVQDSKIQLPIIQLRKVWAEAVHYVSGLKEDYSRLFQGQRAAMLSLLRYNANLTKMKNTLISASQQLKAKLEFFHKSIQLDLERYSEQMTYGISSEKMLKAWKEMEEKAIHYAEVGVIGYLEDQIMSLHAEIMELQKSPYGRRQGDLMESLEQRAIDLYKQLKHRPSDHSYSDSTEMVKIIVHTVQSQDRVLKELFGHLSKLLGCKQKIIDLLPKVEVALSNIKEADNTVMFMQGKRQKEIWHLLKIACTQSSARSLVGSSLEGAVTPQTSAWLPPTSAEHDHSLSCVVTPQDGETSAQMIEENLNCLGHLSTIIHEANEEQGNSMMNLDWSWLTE

Sequence of Tyrosine-protein kinase JAK3 (Homo sapiens) (P52333 whole entry): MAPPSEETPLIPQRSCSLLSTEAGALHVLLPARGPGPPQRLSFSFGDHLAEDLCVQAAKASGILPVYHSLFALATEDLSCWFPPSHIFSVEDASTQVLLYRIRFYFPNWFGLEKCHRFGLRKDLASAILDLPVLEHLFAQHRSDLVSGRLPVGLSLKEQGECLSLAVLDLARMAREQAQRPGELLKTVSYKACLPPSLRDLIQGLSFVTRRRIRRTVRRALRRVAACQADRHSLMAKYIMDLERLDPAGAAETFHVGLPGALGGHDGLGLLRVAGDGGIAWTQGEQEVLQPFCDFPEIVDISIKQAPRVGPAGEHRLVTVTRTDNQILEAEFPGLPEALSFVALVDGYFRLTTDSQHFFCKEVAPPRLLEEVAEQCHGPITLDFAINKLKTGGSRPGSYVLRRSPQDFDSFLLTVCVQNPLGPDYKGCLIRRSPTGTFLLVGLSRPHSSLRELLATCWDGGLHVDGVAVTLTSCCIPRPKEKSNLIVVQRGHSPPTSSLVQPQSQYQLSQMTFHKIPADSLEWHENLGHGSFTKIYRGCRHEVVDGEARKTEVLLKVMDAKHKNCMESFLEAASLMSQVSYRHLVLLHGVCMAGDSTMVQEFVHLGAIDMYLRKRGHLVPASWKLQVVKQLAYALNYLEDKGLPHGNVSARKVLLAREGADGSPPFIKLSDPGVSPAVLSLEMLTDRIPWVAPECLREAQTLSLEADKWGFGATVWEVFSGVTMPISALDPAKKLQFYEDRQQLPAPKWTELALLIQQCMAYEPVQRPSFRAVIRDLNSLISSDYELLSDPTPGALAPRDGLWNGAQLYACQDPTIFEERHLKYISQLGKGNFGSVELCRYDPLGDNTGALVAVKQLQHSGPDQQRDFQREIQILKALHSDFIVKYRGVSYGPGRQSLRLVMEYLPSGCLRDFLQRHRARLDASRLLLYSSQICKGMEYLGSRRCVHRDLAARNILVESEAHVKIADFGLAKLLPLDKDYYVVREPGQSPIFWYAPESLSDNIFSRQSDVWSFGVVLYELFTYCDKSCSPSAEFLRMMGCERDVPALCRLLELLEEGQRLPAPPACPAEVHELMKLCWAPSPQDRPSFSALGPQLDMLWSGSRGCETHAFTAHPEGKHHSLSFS
Sequence of Tyrosine-protein kinase ABL1 (Homo sapiens) (P00519 whole entry, canonical isoform): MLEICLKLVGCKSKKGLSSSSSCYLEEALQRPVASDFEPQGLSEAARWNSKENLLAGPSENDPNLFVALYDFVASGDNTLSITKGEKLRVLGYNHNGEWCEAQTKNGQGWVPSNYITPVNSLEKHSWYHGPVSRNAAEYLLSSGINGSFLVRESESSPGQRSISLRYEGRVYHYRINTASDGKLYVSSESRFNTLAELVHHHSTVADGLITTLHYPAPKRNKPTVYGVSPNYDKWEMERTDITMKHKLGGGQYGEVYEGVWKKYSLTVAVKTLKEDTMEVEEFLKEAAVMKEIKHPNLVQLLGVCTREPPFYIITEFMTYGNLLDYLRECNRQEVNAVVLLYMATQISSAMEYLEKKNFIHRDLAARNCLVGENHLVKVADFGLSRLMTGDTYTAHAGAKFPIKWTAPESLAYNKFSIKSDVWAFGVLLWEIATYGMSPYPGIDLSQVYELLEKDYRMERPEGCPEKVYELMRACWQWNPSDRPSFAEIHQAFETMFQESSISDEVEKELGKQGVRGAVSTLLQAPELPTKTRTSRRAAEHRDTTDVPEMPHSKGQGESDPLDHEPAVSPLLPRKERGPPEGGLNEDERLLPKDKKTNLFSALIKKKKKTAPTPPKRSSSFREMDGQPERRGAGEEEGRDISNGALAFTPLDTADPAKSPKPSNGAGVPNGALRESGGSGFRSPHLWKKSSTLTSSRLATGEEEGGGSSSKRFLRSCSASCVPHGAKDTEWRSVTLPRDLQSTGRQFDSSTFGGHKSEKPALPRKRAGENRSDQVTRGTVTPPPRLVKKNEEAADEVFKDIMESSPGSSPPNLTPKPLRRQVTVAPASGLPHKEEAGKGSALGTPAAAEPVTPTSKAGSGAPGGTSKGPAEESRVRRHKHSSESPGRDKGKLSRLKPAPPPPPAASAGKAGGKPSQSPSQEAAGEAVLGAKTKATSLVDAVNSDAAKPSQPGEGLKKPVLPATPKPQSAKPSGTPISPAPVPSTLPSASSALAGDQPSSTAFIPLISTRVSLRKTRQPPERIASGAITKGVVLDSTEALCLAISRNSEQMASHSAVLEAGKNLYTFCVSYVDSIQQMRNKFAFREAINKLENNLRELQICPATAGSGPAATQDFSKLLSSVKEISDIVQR
Sequence of Casein kinase I isoform epsilon (Homo sapiens) (P49674 whole entry, looked up, canonical isoform): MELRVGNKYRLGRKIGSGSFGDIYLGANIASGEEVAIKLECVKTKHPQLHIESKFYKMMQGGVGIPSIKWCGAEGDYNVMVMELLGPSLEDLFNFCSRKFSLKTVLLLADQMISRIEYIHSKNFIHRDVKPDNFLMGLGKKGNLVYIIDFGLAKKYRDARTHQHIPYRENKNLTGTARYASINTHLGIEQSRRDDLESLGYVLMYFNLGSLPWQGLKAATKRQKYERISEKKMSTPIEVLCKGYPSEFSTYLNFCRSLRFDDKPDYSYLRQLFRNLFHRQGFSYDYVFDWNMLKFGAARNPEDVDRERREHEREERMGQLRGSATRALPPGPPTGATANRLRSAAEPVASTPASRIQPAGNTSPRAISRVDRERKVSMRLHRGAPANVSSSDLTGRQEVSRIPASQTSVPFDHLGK
Sequence of Serine/threonine-protein kinase Nek2 (Homo sapiens) (P51955 whole entry): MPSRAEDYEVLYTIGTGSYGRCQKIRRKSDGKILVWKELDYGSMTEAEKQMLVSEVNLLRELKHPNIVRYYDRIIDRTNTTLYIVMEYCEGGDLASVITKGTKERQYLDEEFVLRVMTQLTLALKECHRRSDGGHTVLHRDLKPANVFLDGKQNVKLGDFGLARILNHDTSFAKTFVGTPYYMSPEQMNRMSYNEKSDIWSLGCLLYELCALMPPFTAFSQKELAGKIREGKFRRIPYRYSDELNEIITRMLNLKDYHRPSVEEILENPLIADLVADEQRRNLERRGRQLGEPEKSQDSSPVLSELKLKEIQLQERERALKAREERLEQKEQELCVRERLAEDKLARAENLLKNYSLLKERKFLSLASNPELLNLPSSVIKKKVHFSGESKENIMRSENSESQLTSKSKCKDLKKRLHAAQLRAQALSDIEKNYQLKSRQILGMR
Sequence of Platelet-derived growth factor receptor alpha (Homo sapiens) (P16234 whole entry): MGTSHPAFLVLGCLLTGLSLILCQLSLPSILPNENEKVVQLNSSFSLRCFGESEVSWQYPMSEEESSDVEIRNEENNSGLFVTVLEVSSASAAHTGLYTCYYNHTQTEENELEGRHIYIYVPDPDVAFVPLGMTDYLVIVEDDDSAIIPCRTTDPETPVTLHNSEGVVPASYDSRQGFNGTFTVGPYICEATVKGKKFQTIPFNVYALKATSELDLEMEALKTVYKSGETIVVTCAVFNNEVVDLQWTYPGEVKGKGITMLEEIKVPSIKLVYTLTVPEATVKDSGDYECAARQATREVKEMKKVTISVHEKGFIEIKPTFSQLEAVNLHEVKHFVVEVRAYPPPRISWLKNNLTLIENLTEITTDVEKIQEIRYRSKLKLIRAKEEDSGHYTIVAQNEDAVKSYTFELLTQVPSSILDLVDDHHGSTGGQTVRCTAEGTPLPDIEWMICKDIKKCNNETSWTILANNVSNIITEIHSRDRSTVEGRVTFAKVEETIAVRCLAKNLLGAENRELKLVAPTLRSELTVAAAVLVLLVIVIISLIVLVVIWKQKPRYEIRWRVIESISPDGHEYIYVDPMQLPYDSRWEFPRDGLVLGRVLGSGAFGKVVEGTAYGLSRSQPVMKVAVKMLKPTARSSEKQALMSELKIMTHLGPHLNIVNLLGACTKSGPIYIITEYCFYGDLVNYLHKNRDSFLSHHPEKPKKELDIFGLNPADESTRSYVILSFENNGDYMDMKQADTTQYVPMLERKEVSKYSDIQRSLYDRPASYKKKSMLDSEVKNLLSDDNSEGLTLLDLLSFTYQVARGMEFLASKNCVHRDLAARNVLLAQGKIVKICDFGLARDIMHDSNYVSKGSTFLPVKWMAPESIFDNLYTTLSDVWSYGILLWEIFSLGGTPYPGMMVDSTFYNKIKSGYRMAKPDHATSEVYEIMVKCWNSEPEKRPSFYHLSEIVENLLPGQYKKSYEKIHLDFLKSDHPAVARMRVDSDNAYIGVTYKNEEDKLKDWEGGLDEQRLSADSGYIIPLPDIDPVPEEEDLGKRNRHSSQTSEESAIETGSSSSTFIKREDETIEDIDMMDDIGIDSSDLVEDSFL

Q: For `C=CC(=O)Nc1cc(Nc2nccc(-c3cn4c5c(cccc35)CCC4)n2)c(OC)cc1N(C)CCN(C)C`, which half-life [1] is on record?
A: 33 min

Q: And the MRT [2]?
A: 4.7 h

Q: What about the inhibition [3] of the same molecule?
A: -2%

Q: And the inhibition [4]?
A: 3%

Q: What about the inhibition [5] of the same molecule?
A: 89%

Q: And the inhibition [6]?
A: 7%

Q: What about the inhibition [7] of the same molecule?
A: 13%

Q: And the inhibition [8]?
A: 14%

From ChEMBL document CHEMBL4052618, “Design, synthesis, SAR discussion, in vitro and in vivo evaluation of novel selective EGFR modulator to inhibit L858R/T790M double mutants” (Eur J Med Chem, 2017)
